In series [1] the target is T1, Tyrosine-protein phosphatase non-receptor type 1 (Mus musculus) (UniProt P35821).
T1 sequence (whole entry): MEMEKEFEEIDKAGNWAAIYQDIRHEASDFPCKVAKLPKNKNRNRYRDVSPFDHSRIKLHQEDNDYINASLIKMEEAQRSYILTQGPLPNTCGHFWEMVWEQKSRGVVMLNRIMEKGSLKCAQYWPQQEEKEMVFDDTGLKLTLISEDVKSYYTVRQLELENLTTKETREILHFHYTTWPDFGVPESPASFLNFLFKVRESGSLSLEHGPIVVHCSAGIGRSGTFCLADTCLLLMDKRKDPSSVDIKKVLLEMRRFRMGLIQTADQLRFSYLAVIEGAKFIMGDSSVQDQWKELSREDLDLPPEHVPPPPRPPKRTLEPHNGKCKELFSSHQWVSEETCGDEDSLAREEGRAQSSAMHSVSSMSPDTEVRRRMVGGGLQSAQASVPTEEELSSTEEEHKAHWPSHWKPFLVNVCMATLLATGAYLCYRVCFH
As to the kind of experiment: Inhibition of PTP1B in mouse C2C12 cells assessed as increase of insulin receptor beta phosphorylation at 25 uM after 90 mins. The format is cell-based. A digest of the protocol:
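Differentiated, 20 h serum-starved C2C12 myotubes exposed to 25 µM compound (DMSO 1.2% final) for 90 min at 37 °C, insulin 10 nM 30 min as positive control; lysates run on SDS-PAGE, Western blot for phospho-insulin receptor β with actin loading control, densitometry; three replicates, p<0.05 versus control.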

Series [2] in a line: Cytotoxicity against mouse C2C12 cells expressing PTP1B, TC-PTP, LMW-PTP and insulin receptor assessed as cell viability after 2 hrs by MTT assay. The format is cell-based. Also on record: concentration or dose not given beside the values. Particulars: read-out: Activity. In a few lines:
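C2C12 myoblasts differentiated 4 days in DMEM with 2% horse serum, serum-starved 20 h; myotubes then given MTT (0.5 mg/ml final) for 2 h at 37 °C, lysed in DMSO, formazan read at 570 nm; three replicates relative to control.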

For series [3], the target named is T2, Tyrosine-protein phosphatase non-receptor type 1 (Homo sapiens, UniProt P18031).
T2 sequence (P18031 whole entry): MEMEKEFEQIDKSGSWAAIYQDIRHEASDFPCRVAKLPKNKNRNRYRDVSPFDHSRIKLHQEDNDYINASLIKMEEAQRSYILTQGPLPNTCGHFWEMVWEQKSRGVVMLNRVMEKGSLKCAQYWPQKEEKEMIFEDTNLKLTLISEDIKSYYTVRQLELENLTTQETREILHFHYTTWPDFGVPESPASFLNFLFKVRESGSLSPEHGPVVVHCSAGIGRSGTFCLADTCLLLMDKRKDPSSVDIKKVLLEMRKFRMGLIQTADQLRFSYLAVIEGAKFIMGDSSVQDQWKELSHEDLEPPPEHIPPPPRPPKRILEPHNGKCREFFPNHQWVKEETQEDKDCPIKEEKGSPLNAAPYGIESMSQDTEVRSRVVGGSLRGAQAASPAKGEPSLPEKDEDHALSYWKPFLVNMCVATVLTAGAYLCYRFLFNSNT
The experiment in a line: Mixed type inhibition of human recombinant PTP1B expressed in Escherichia coli TB1 using p-nitrophenylphosphate as substrate by Double reciprocal plot analysis. A digest of the protocol: (§1)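 PTP1B (human, GST fusion from pGEX-2T in E. coli TB1, thrombin-cleaved, gel-filtered) assayed at 37 °C, pH 7.0 β,β-dimethylglutarate buffer with 1 mM EDTA and 5 mM DTT, p-nitrophenylphosphate at seven final concentrations (0.5–25 mM) with increasing inhibitor; KOH-stopped, A400. Inhibition type from double reciprocal plots; Ki from apparent Km vs inhibitor concentration; triplicate initial rates.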

The target in series [4] is T3, Tyrosine-protein phosphatase non-receptor type 1 (Homo sapiens) (UniProt P18031).
T3 sequence (whole entry): T2 sequence (P18031 whole entry)
As to the kind of experiment: Partial reversible inhibition of human recombinant PTP1B expressed in Escherichia coli TB1 using p-nitrophenylphosphate as substrate assessed as residual activity at 25 times IC50 after 1 hr measured after 400 fold dilution. In a few lines: (§2)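 Reversibility: PTP1B preincubated 1 h at 37 °C with at least 25-fold […], DMSO in controls; mixture then diluted 400-fold in assay buffer and residual activity measured on p-nitrophenylphosphate; three replicates, mean ± SE.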

The species entered for series [5] is Homo sapiens. As to the kind of experiment: Selectivity ratio of IC50 for human recombinant LMW-PTP IF2 to IC50 for human recombinant LMW-PTP IF1.
For series [6], the species on record is Homo sapiens. As to the kind of experiment: Selectivity ratio of IC50 for human recombinant LMW-PTP IF2 to IC50 for human recombinant PTP1B.
Series [7] is filed under the species Homo sapiens. The experiment in a line: Selectivity ratio of IC50 for human recombinant LMW-PTP IF1 to IC50 for human recombinant PTP1B.
Series [8] deals with T4, Low molecular weight phosphotyrosine protein phosphatase (Homo sapiens, UniProt P24666).
T4 sequence (P24666 whole entry): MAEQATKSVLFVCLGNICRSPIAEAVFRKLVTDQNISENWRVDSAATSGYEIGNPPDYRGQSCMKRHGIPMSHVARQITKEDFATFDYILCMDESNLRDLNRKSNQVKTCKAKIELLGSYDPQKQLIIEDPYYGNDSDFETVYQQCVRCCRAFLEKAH
The experiment in a line: Inhibition of human recombinant LMW-PTP IF2 expressed in Escherichia coli TB1 using p-nitrophenylphosphate as substrate.

The target of series [9] is T2, Tyrosine-protein phosphatase non-receptor type 1. The experiment in a line: Inhibition of human recombinant PTP1B expressed in Escherichia coli TB1 using p-nitrophenylphosphate as substrate.
The target of series [10] is T4, Low molecular weight phosphotyrosine protein phosphatase. As to the kind of experiment: Inhibition of human recombinant LMW-PTP IF1 expressed in Escherichia coli TB1 using p-nitrophenylphosphate as substrate.
Series [11] concerns the target T5, Tyrosine-protein phosphatase non-receptor type 2 (Homo sapiens, UniProt P17706).
T5 sequence (P17706 whole entry): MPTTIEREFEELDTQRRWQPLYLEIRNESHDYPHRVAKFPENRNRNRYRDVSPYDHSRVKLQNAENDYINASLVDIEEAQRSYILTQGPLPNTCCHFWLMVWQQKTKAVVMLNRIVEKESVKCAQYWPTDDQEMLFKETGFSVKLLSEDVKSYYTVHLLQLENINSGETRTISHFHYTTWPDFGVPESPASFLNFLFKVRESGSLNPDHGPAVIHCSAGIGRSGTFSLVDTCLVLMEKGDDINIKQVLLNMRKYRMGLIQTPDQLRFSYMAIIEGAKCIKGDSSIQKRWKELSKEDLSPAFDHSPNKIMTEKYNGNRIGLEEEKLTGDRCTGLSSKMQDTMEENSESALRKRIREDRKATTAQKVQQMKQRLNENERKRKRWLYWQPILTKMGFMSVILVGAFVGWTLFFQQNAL
The experiment in a line: Inhibition of TC-PTP (unknown origin) purchased from New England Biolabs using p-nitrophenylphosphate as substrate.

The target in series [12] is T1, Tyrosine-protein phosphatase non-receptor type 1 (Mus musculus). As to the kind of experiment: Inhibition of PTP1B in mouse C2C12 cells assessed as increase of 2-deoxy-D-1,2-[3H]-glucose at 25 uM after 90 mins by beta-scintillation counting. The format is cell-based. A digest of the protocol: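 Serum-starved differentiated C2C12 myotubes treated 90 min with 25 µM compound (1.2% DMSO) or 30 min with 10 nM insulin, then 0.1 µCi 2-deoxy-D-[1,2-3H]glucose in Ringer-Hepes for 15 min at 37 °C; cold PBS wash, 0.2 M NaOH lysis, scintillation counting normalized to Bradford protein; three replicates.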

The target of series [13] is T2, Tyrosine-protein phosphatase non-receptor type 1. As to the kind of experiment: Noncompetitive inhibition of human recombinant PTP1B expressed in Escherichia coli TB1 using p-nitrophenylphosphate as substrate by Double reciprocal plot analysis. In a few lines:
as §1

Series [14] addresses T3, Tyrosine-protein phosphatase non-receptor type 1 (Homo sapiens). The experiment in a line: Reversible inhibition of human recombinant PTP1B expressed in Escherichia coli TB1 using p-nitrophenylphosphate as substrate assessed as residual activity at 25 times IC50 after 1 hr measured after 400 fold dilution. A digest of the protocol:
as §2

Series [15] is filed under the species Homo sapiens. As to the kind of experiment: Selectivity ratio of IC50 for TC-PTP (unknown origin) to IC50 for human recombinant PTP1B. A digest of the protocol:
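Commercial T-cell PTP assayed on p-nitrophenylphosphate at 37 °C, pH 7.0 β,β-dimethylglutarate buffer with 1 mM EDTA and 5 mM DTT; stopped with 1 M KOH, absorbance at 400 nm; IC50 from ratio of activity with and without inhibitor versus inhibitor concentration. Ratio lines pair this with recombinant human PTP1B measured the same way.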

The target in series [16] is T2, Tyrosine-protein phosphatase non-receptor type 1. The experiment in a line: Competitive inhibition of human recombinant PTP1B expressed in Escherichia coli TB1 using p-nitrophenylphosphate as substrate by Double reciprocal plot analysis. A digest of the protocol:
as §1

Experimental findings from ChEMBL document CHEMBL3098122, “Synthesis, biological activity and structure-activity relationships of new benzoic acid-based protein tyrosine phosphatase inhibitors endowed with insulinomimetic effects in mouse C2C12 skeletal muscle cells” (Eur J Med Chem, 2014) are described below.

Calls of active or inactive are those of the source. The rule behind the calls is not given here.

On to `O=C(O)c1ccc(CN2C(=O)/C(=C/c3ccc(OCCc4ccccc4)cc3)S/C2=N\c2ccccc2)cc1`, for which the inhibition result in series [1] is “Active”. Besides, the viability at 2 h in series [2] was not below 80%. The Ki (in general, the dissociation constant of the complex between target and ligand, obtained from inhibition or displacement) in series [3] amounted to 0.5 µM. Further, the Activity in series [4] turned out to be 50%. The Ratio IC50 in [5], in series [6] and in series [7] was more than 2 in each case. Further, the IC50 (in general, the concentration that inhibits the measured activity by half) in series [8] came to 8.9 µM; in series [9] it was 1.5 µM; in [10], 4 µM; in [11], 0.7 µM.

In the case of `COc1cc(/C=C2\SC(=O)N(Cc3ccc(C(=O)O)cc3)C2=O)ccc1OCCc1ccccc1`, the inhibition entry in series [12] and in series [1] was “Active” each time. For the same compound, in series [2], the viability at 2 h was not below 80%. For the same compound, in series [13], the Ki was found to be 1.4 µM. For the same compound, the Activity in [14] was 80%. The Ratio IC50 in series [15] is 2; in series [5], more than 2; in [6], more than 2; in [7] it was more than 2. The IC50 in series [8] was more than 50 µM; in [9] it was 1.1 µM; in [10], 10.8 µM; in [11] it was 3.5 µM.

Consider `COc1ccc(/C=C2\S/C(=N\c3ccccc3)N(Cc3ccc(C(=O)O)cc3)C2=O)cc1OCCc1ccccc1`, for which, in series [1], the inhibition result is “Active”. Moreover, the viability at 2 h in series [2] is not below 80%. For the same compound, the Ki in [16] came to 1.5 µM. Also, in series [14], the Activity was 80%. The Ratio IC50 in series [15] is 2; in series [5], more than 2; in series [6], more than 2; in series [7] it was more than 2. Further, the IC50 in series [8] was more than 50 µM; in series [9], 1.7 µM; in [10], 17.2 µM; in series [11], 4.3 µM.

As to `O=C(O)c1ccc(CN2C(=O)S/C(=C\c3ccc(OCCc4ccccc4)cc3)C2=O)cc1`, in [2], the viability at 2 h was not below 80%. Also, the Ki in series [3] turned out to be 2.3 µM. For the same compound, the Activity in [14] stood at 80%. For the same compound, the Ratio IC50 was 2 in series [15], more than 2 in series [5], more than 2 in [6] and more than 2 in series [7]. In addition, the IC50 in series [8] is more than 50 µM; in series [9], 2.6 µM; in [10] it was 20.1 µM; in series [11], 5.9 µM.
